HTRA1 inhibitor: inhibitors of human serine peptidase HTRA1 | actives 0.5% (n = 340,000) | recombinant HTRA1, FP-rhodamine activity-based probe, fluorescence polarization | Q92743 | inhibition, % at 5.96 µM; in the data active means inhibition above about 36%
Target sequence (Q92743 whole entry, looked up): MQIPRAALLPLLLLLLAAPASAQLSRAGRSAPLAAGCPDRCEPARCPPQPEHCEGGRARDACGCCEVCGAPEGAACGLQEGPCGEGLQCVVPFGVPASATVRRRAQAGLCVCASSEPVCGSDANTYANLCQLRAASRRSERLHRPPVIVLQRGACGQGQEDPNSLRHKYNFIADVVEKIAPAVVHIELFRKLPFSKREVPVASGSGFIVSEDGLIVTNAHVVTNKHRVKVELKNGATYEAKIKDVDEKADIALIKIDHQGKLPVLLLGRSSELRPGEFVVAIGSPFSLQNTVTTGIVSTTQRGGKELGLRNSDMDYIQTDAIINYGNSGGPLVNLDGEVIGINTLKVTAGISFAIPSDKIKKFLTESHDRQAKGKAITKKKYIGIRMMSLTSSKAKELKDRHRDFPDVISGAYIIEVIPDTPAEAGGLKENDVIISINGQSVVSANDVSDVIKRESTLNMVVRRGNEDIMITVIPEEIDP
SIAE inh: inhibitors of human sialic acid acetylesterase SIAE; inhibition, % at 9.66 µM; Q9HAT2; actives 0.69% (n = 370,000); SIAE FP-Rh probe binding, fluorescence polarization;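 active means inhibition above a cutoff: mean of compounds within the control limits plus 3 SD of those, cut at about 17% in these data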
mABHD4 FP: inhibits mouse alpha/beta hydrolase domain 4. purified mABHD4, FP-Rh probe fluorescence polarization. inhibition, % at 8.92 µM. actives 0.54% (n = 370,000). AID 720543;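 active means inhibition exceeding the mean over every tested compound plus 3 SD, cut at about 30% in these data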
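Assay system: Wild-type mouse ABHD4 protein | Medium: HEPES pH 7.0 buffer, 150 mM NaCl, 0.01% Pluronic F-127 | Incubation: Enzyme–compound pre-incubation 45 min, then probe 60 min, both 25 °C | Technique: Fluorescence polarization with parallel and perpendicular emission, 525/598 nm | Evaluation: % inhibition of FP-Rh probe binding versus controls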
PRMT1 inh: PRMT1 (human) inhibition, primary screen | Q99873 | recombinant PRMT1, activity-based probe fluorescence polarization | inhibition, % at 2.79 µM | actives 1.3% (n = 370,000);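 active means inhibition above about 21% made by adding two undisclosed values, limit read from the data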
TCR CD3 inh: blocks the human TCR-CD3 interaction. TAMRA-labeled TCR probe fluorescence, biochemical. inhibition, % at 9.4 µM. AID 651800. actives 0.37% (n = 360,000); in the data active means inhibition above about 19%;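 further: recombinant mutant TCR 2C K166C tagged with TAMRA read by polarization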
PRMT1 confirm: PRMT1 (human) inhibition, FP confirmation; shares compounds with PRMT1 inh; actives 42% (n = 3,300); inhibition, % at 2.79 µM; recombinant His-PRMT1, activity-based probe fluorescence polarization; AID 687036;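 active means mean inhibition across replicates above the hit cutoff derived for the earlier primary screen, cut at about 22% in these data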
Large screens that a line does not name were inactive (follow-up assays come after a bar, where shown). In the library only some 2.6% were active in any assay of this set; here they are far more common.

CN(CC(=O)Nc1ccc(Cl)c(Cl)c1)C(=O)C1CCC1	none
N#Cc1ccc(NC(=O)CSc2nc3[nH]c(=O)cc(O)c3s2)cc1	none
CSCSC1=C(C#N)C(c2ccccc2Cl)C(C(C)=O)=C(C)N1 (stereo unspecified)	PRMT1 inh 27 | PRMT1 confirm inactive
CC(=O)Nc1ccc(N/C=C/C(=O)c2ccco2)cc1	none
COC(=O)C1=C(C)N(Cc2cccc(C(F)(F)F)c2)C(=NCc2ccc(C(F)(F)F)cc2)NC1c1cccc(C(F)(F)F)c1 (stereo unspecified)	none (no result: HTRA1 inhibitor)
CC(C)CC(=O)N1CCN(S(=O)(=O)c2ccc(Cl)cc2)CC1	none
COc1ccc(/C=C2\CCc3c2nc2ccccc2c3C(=O)O)cc1OC	PRMT1 inh 79 | PRMT1 confirm inactive
N#Cc1c(-c2ccco2)c2c([nH]c1=S)CCCC2	PRMT1 inh 59 | PRMT1 confirm 25
CC(OC(=O)CSc1ccccc1)C(=O)NC1CCCCC1C (stereo unspecified)	none
C=CCn1c(SCC(=O)Nc2cc(C)on2)nnc1-c1ccccc1OC	none
O=C1CCC/C(=N/NC(=O)c2sc3ccccc3c2Cl)C1	PRMT1 inh 85 | PRMT1 confirm inactive
O=C(Nc1ccccc1)Nc1cc(S(=O)(=O)N2CCOCC2)ccc1N1CCCC1	PRMT1 inh 29 | PRMT1 confirm inactive
CCN1CCN(c2c(S(=O)(=O)c3ccc(Cl)cc3)cnc3ccccc23)CC1	none (no result: HTRA1 inhibitor)
ClC(Cl)(c1nnnn1-c1ccccc1)c1nnnn1-c1ccccc1	PRMT1 inh 90 | PRMT1 confirm 91
O=C1C2C3C=CC(O3)C2C(=O)N1Cc1ccncc1 (stereo unspecified)	PRMT1 inh 43 | PRMT1 confirm inactive
O=C1C=C(NNC(=O)c2cccnc2)CC(c2ccco2)C1 (stereo unspecified)	PRMT1 inh 42 | PRMT1 confirm inactive
CC(CN1CCC(n2nccc2NC(=O)CCCc2ccccc2)CC1)c1ccccc1 (stereo unspecified)	none
O=C1C=C(C2CCCCC2)C(=O)c2ccccc21	PRMT1 inh 31 | PRMT1 confirm inactive
CCOC(=O)c1ccc(CC(=O)c2oc3cc(O)ccc3c2C)o1	none
COc1ccc(C2OC(=O)c3ccccc3S2)cc1 (stereo unspecified)	PRMT1 inh 38 | PRMT1 confirm inactive
COc1cccc(C(O)c2ncc(-c3ccc(C(F)(F)F)cc3)[nH]2)c1 (stereo unspecified)	none (no result: HTRA1 inhibitor)
Cc1ccccc1C1C(C#N)=C(N)N(N(C)C)C2=C1C(=O)CC(C)(C)C2 (stereo unspecified)	none
CC(C)C[C@H]1CN([C@@H](Cc2ccccc2)CN2CCC[C@H]2CN2C(=O)C(=O)NC[C@@H]2Cc2ccccc2)C(=O)C(=O)N1CC1CCCCCC1	none (no result: HTRA1 inhibitor)
O=C(O)CN1C(=O)/C(=C/c2ccc(N3CCCCC3)o2)SC1=S	PRMT1 inh 38 | PRMT1 confirm 37
COC(=O)c1ccc(NC(=O)c2ccc(NC(=O)c3ccco3)cc2)cc1	none
Cc1ccc(/C=C/C(=O)Nc2cccc3cccnc23)o1	PRMT1 inh 59 | PRMT1 confirm 23
Cc1ccc(S(=O)(=O)Nc2cccc(C(=O)NCC3(N4CCCCC4)CCCCC3)c2)cc1F	none
CCOCC(=O)Nc1cc(S(=O)(=O)N2CCOCC2)ccc1N1CCCCC1	PRMT1 inh 41 | PRMT1 confirm inactive
C[C@H](CO)N1C[C@H](C)[C@@H](CN(C)S(=O)(=O)c2ccccc2)OCc2cnnn2CCCC1=O	none
NC(=O)C1Cc2ccccc2CN1C(=O)c1cccc(Oc2ccccc2)c1 (stereo unspecified)	PRMT1 inh 106 | PRMT1 confirm inactive
COc1ccc(Cl)c(CNC[C@H]2O[C@@H](n3cnc(C(N)=O)n3)[C@H](O)[C@@H]2O)c1	none
CC1=C(C(=O)O)N2C(=O)C(NC(=O)c3nn(C)c(C)c3Cl)C2SC1 (stereo unspecified)	PRMT1 inh 29 | PRMT1 confirm 38
CCOC(=O)[C@@H]1[C@H]2COc3cc(OC)ccc3[C@H]2N2C(=O)N(c3ccc(C)cc3)C(=O)[C@]12C	none
CCNC(=S)Nc1cc(-c2ccc(Cl)cc2)[nH]n1	PRMT1 inh 44 | PRMT1 confirm 29
C(=Cc1c[nH]c2ccccc12)c1nccc2ccccc12	PRMT1 inh 52 | PRMT1 confirm inactive
Cc1ccc(/C=c2\s/c(=C(/C#N)C(=O)N3CCCC3)n(Cc3ccco3)c2=O)s1	PRMT1 inh 26 | PRMT1 confirm inactive
O=C(Nc1cccc(/C=C/c2ccccn2)c1)c1cc(Cl)ccn1	none
Cc1ccc(S(=O)(=O)N2CCC(C(=O)NCCCN3CCCC3=O)CC2)cc1C	none
O=C(c1ccccc1)C1CC=CCC1C(=O)c1ccccc1 (stereo unspecified)	none
COC(=O)c1ccc(N2C(=O)CC(SCC(=O)Nc3ccc(OC)cc3)C2=O)cc1 (stereo unspecified)	PRMT1 inh 53 | PRMT1 confirm 49
O=C1C=CC(=O)N1c1ccc(O)cc1	PRMT1 inh 90 | PRMT1 confirm 92
CN1CCN(C(=S)c2ccc(N(C)C)cc2)CC1	PRMT1 inh 43 | PRMT1 confirm 43
CCC1(c2ccccc2)NC(=O)N(CC(=O)Nc2ccc3c(C)cc(=O)oc3c2)C1=O (stereo unspecified)	none
NC(=O)/C(=C\c1ccco1)NC(=O)c1ccco1	none
Cc1oc(=O)c(NC(=O)c2ccccc2)cc1C(=O)c1ccccc1	PRMT1 inh 56 | PRMT1 confirm inactive
Cc1noc(NS(=O)(=O)c2ccc(NC(=O)CSc3ncccn3)cc2)c1C	none
O=C1NC[C@@H]2CCCN2C1=O	none (no result: HTRA1 inhibitor)
O=S(=O)(Nc1ccc(Cl)cc1)c1ccc(N2CCOCC2)c(NC(=S)NCCN2CCOCC2)c1	PRMT1 inh 49 | PRMT1 confirm 74
c1ccc2c(C3=NNC(=NC4CCCCC4)SC3)c[nH]c2c1	none
CC(C)(C)NC(=O)CN1CCCN(C(=O)c2cccc(S(=O)(=O)N3CCc4ccccc43)c2)CC1	none
COC(=O)CCc1nc2ccccc2[nH]c1=O	none
O=C(O)/C=C/C(=O)Nc1ccccc1-c1ccccc1	PRMT1 inh 30 | PRMT1 confirm inactive
COc1ccc(N2C(=O)CC(SCCc3nc4ccccc4[nH]3)C2=O)cc1 (stereo unspecified)	PRMT1 inh 26 | PRMT1 confirm inactive
Cc1nnc(SC2CC(=O)N(c3ccccc3)C2=O)s1 (stereo unspecified)	PRMT1 inh 78 | PRMT1 confirm 70
Cc1ccc(S(=O)(=O)/N=C2/NC(=O)/C(=C\c3cc(Br)cc(Br)c3O)S2)cc1	none (no result: SIAE inh, mABHD4 FP, PRMT1 inh, TCR CD3 inh)
CC1(C)N=C(SCC(=O)Nc2ccc(Cl)cc2)C(c2ccc(Cl)cc2)=N1	PRMT1 inh 28 | PRMT1 confirm inactive
CSc1ccccc1NC(=O)CN(C)C(=O)CNC(=O)c1ccc(Oc2ccccc2)cc1	none
Cc1ccc(C(C)NC(=O)c2cc3cc(Br)ccc3oc2=N)cc1 (stereo unspecified)	none
CS(=O)(=O)N1CCN(c2ccc(NC(=S)NC(=O)c3cccs3)cc2)CC1	none
O=C1Nc2ccccc2/C1=C/c1ccc([N+](=O)[O-])cc1	none
CCCNC(=O)c1nnsc1S(=O)c1ccc(Cl)cc1 (stereo unspecified)	PRMT1 inh 95 | PRMT1 confirm 90
O=C(C#Cc1ccccc1)Nc1ccccc1F	none

Screening results as filed in PubChem.
